SUMO Mot1 rescue – SUMOylation pathway inhibition by Mot1-301 growth rescue; S. cerevisiae Mot1-301 growth rescue, ATP luminescence, 38.5C; percent above DMSO median, 100 means doubled; growth rescue, % at 18.8 µM; 1% of 320,000 active; AID 2716;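 active means every valid replicate shows activation above 250% relative to neutral control wells; inactive means the rest, any valid replicate at or below 250%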;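 further: OY570 slx delta 5 strain wells were the positive control but not used for scaling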
UCH37 DUB inh – human UCH37 deubiquitinating enzyme inhibition; purified proteasome/UCH37, Ub-AMC cleavage fluorescence; Q9Y5K5; 0.33% of 330,000 active; inhibition, % (concentration not given with the values);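 active means mean inhibition over replicate wells above about 20%, limit read from the data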;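 further: 0% = compound-free wells with enzyme and 100% = wells lacking proteasome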
Target sequence (Q9Y5K5 whole entry, looked up): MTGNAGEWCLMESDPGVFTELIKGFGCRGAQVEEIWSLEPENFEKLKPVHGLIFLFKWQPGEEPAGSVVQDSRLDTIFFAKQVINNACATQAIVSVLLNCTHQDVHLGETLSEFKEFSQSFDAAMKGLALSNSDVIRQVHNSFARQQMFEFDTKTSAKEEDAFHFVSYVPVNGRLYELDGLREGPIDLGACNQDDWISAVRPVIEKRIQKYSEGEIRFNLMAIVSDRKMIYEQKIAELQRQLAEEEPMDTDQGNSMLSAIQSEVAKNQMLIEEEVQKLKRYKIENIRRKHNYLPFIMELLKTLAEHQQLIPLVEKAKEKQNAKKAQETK
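Signal – fluorescence, ex 355 nm, em 460 nm · System – Proteasome-bound UCH37 · Input – 0.15 nM proteasome as dispensed · Timing – 30 min preincubation with enzyme, 25 min cleavage at room temperature · Read-out basis – percent inhibition of cleavage signal versus uninhibited and no-proteasome wells · Medium – Tris-HCl pH 7.4 with ATP-MgCl2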
RTF Ca sens inh – cardiac RTF calcium desensitization; P19429+P45379; IANBD-labeled cardiac RTF, Ca2+ fluorescence; inhibition, % at 7.15 µM; 0.12% of 340,000 active;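 active means inhibition above the mean inhibition of all tested compounds plus 3 SD, cut at about 17% in these data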;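 further: assay run at fixed EC70 calcium of 1.6 mM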
Efflux pump mplx – inhibitors of Candida antifungal efflux pumps expressed in yeast | S. cerevisiae Candida pump triplex, Nile Red efflux | inhibition, % at 10 µM | 0.44% of 330,000 active;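 active means plate passing quality check with inhibition over a set limit, or well fluorescence over plate mean plus 4 SD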;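 further: Nile Red retained in pooled yeast measured as flow cytometry median fluorescence; 0% = buffer negative control and 100% = Enniatin B positive control; higher means more Nile Red kept so more efflux inhibition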
ARNT-TACC3 inh – disruptors of human ARNT/TACC3 interaction. inhibition, % at 9.99 µM. AlphaScreen His-ARNT PAS-B/GST-TACC3 binding, luminescence; TACC3 fragment carries E629A point mutation. 0.66% of 390,000 active. AID 623870;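 active means mean inhibition of replicates at least 50% and at least half of replicates each reaching 50%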;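 further: 0% = complete ARNT plus TACC3 wells and 100% = ARNT alone without TACC3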
cardiac RTF act – cardiac RTF calcium sensitization; activation, % at 7.2 µM; IANBD-labeled TnC RTF fluorescence at EC20 calcium; 0% EC20 calcium, 100% full calcium; P19429+P45379; 0.24% of 340,000 active;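 active means activation above the mean over all tested compounds plus 3 SD, cut at about 30% in these data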;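 further: rise in fluorescence read as greater calcium sensitivity of cardiac thin filaments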
Numbers without * were called inactive; . = no result given; + = active, no number. Rows were chosen to be rich in hits. Some 2.1% of all compounds tested hit in one or more screens of this group.

SMILES	SUMO Mot1 rescue	UCH37 DUB inh	RTF Ca sens inh	Efflux pump mplx	ARNT-TACC3 inh	cardiac RTF act
CCOC(=O)C(=NNc1ccccc1Cl)N(C)C1CCS(=O)(=O)C1 (stereo not drawn)	.	10	.	.	.	.
CCC(=O)Oc1c(S(=O)(=O)c2ccc(C)cc2)c(C)nn1C(C)(C)C	203	3	3	1	-2	4
O=C(N/N=C/c1ccccn1)c1cc(C2CC2)[nH]n1	1	.	-5	0	48*	7
COc1ccccc1/C=C/C(=O)NCC(=O)NN=Cc1ccccc1	.	-4	.	.	.	.
O=C(NN=Cc1ccc(Cl)s1)c1ccccc1[N+](=O)[O-]	.	9	.	.	.	.
O=C(CSc1ccc(-c2ccccc2)nn1)N1CCN(c2ccccc2)CC1	8	-1	-6	0	-3	-4
Oc1[nH]c2ccccc2c1N=Nc1ccccc1F	28	5	-281	0	1	282*
Cc1ccc(/C=N/NC(=O)c2c(-c3ccccc3)noc2C)c(O)c1	6	.	-4	0	47*	-5
O=C(NC(=O)c1c(F)cccc1F)ON=C1CCCc2occc21	.	-2	.	.	.	.
COc1cccc(/C=N/NC(=O)C(=O)N/N=C/c2cccc(OC)c2O)c1O	.	.	.	.	40	.
CC(=O)OCC1OC(Sc2cccc3cccnc23)C(OC(C)=O)C(OC(C)=O)C1OC(C)=O (stereo not drawn)	15	-49	-10	0	68*	-8
CC1CC(C)CN(S(=O)(=O)c2ccc3c(c2)oc(=O)n3CC(=O)N(C)Cc2ccccc2)C1 (stereo not drawn)	333*	9	-13	0	-2	1
O=C1C=C(Nc2cccnc2)c2ccccc2C1=O	.	.	-7	.	35*	-3
Cc1ccc(C(=O)CSc2n[nH]c(C)n2)cc1	-4	2	4	0	1	1
CC(=O)Nc1sc(/C(C#N)=C/c2ccc(Cl)c(Cl)c2)nc1-c1ccc(C)cc1	.	7	-24	.	-2	76*
CCOc1ccc(S(=O)(=O)N2CCN(C(=O)c3cccnc3)CC2)cc1	-11	2	-5	0	-7	0
CN1CCN(CC(=O)N/N=C/c2ccc(F)c(F)c2)CC1	6	.	4	0	-2	-4
CCCc1cc(=O)oc2cc(OCC(=O)NCc3ccccn3)ccc12	-4	-23	-3	0	-5	4
COc1cccc(CCNC(=O)CC2C(=O)NCCN2CC(C)(C)C)c1 (stereo not drawn)	551*	-3	-9	0	6	-5
CCN(CC)c1ccc(/C=C/c2nc3ccccc3s2)cc1	.	.	.	1.0*	.	.
S=C(Nc1ccc2nc(-c3ccccn3)c(-c3ccccn3)nc2c1)N1CCCCC1	.	-30	-29	.	70*	11
Cc1cc(C)c(CSc2nnnn2-c2ccc(C(=O)O)cc2)c(C)c1	581*	2	-6	0	-18	3
Cc1ccc(NS(=O)(=O)c2ccc(C(=O)N3CCN(c4ccccn4)CC3)cc2)cc1	34	.	-2	0	2	1
COc1cc(NC(=O)COC(=O)CC(NC(C)=O)c2ccccc2)cc(OC)c1 (stereo not drawn)	352*	3	-6	0	.	-5
O=[N+]([O-])c1ccc2c(c1)N([O-])C1(CCCCC1)[N+]2=O	.	52*	.	.	.	.
SMILES	SUMO Mot1 rescue	UCH37 DUB inh	RTF Ca sens inh	Efflux pump mplx	ARNT-TACC3 inh	cardiac RTF act
Cc1cccc2cc(C=NNC(=O)c3ccncc3)c(Cl)nc12	.	-15	.	.	.	.
Cc1c(Cl)cccc1-c1ccc(CNCc2ccccn2)o1	32	7	-11	0	64*	1
CCOC(=O)CC(=O)NN=Cc1c(N)n(C)c(=O)n(C)c1=O	.	5	.	.	.	.
O=C1S/C(=C/c2ccc(N3CCOCC3)o2)C(=O)N1Cc1ccc(F)cc1	-8	7	-51	0	-8	72*
COc1ccc(C(=O)N[C@H](C(=O)Nc2ccc(S(=O)(=O)N3CCOCC3)cc2)C(C)C)cc1	339*	3	5	0	18	2
NS(=O)(=O)c1ccc(N=Nc2c(=O)[nH]n3c(=O)c4c([nH]c23)CCCC4)cc1	9	21*	11	0	37	-3
COc1ccc(N2C(=O)c3cccc4c(N(C)CCO)ccc(c34)C2=O)cc1	14	3	-71	0	0	48*
C[C@@H]1CN([C@H](C)CO)C(=O)Cc2cc(N(C)C)ccc2O[C@@H]1CN(C)C(=O)NC1CCCCC1	.	.	.	.	0	.
O=C1CCCCCCCCCCC(=NO)CCCO1	.	5	.	.	.	.
Cn1nnnc1Sc1ncnc2scc(-c3ccc4c(c3)OCO4)c12	-16	2	-6	0	47*	10
O=c1cc(O)n(C2CCCCCC2)c(=O)[nH]1	-19	10	-8	0	+	1
COC(=O)NN=Cc1cn(CCCOc2ccc(C)cc2)c2ccccc12	.	5	.	.	.	.
CCCCC(CC)CO (stereo not drawn)	.	4	-4	0	-23	4
O=C(c1cc2ccccn2n1)N1CCN(c2cccc(C(F)(F)F)c2)CC1	-9	0	-1	-1	22	3
Cc1ccc([C@@H]2CC=C(C(=O)O)[C@H](c3cccc(Cl)c3)N2S(=O)(=O)c2ccccc2C)cc1	295*	2	0	0	-5	-6
CC1CCCC(C)N1N=Cc1ccccc1Br (stereo not drawn)	.	2	.	.	.	.
COc1cccc(CNC(=O)c2cnc(-c3ccccn3)nc2C(F)(F)F)c1	.	.	-2	0	.	-7
COc1ccc(CN2CCNC(=O)C2CC(=O)NCCc2c[nH]c3ccccc23)c(OC)c1 (stereo not drawn)	524*	-2	-3	0	3	1
CCN(CC)c1ccc(/C=C(\C#N)C(=O)c2ccc(Br)cc2)cc1	-22	13	-488	0	-6	559*
CCOc1cc(C=NNC(=O)OC(C)(C)C)ccc1OC(=O)c1ccco1	.	-1	.	.	.	.
N#CCCn1cc(C=NNC(N)=S)c(-c2ccccc2)n1	.	2	.	.	.	.
O=C(Nc1ccccn1)c1ccc(Cl)s1	-6	3	-7	0	-19	2

High-throughput results from PubChem BioAssay.
